Measured values pooled from the literature.
Protocols differ between the studies behind these lines.
USP51: Ubiquitin carboxyl-terminal hydrolase 51 (USP51, Homo sapiens, UniProt Q70EK9)
DRD3: D(3) dopamine receptor (DRD3, Homo sapiens, UniProt P35462)
SLC6A3: Sodium-dependent dopamine transporter (SLC6A3, Homo sapiens, UniProt Q01959)
CA12: Carbonic anhydrase 12 (CA12, Homo sapiens, UniProt O43570)

SMILES	target	assay	system	setting	inhibition
CCCOC(=O)c1cc(O)c(O)c(O)c1	USP51	enzyme activity, inhibitor		5 µM	97%
O=C1CC(N2CCN(Cc3ccccc3)CC2)C(=O)N1c1ccc2c(c1)OCCO2 (stereo not drawn)	DRD3	enzyme activity, inhibitor		10 µM	-26%
Fc1ccc(C(c2ccc(F)cc2)c2nnnn2CCCCN2CCN(Cc3ccccc3)CC2)cc1	SLC6A3	transporter uptake, inhibitor	HEK293	1 µM	95.7%
C=CCn1c(SCC(=O)NC2=NN(c3ccccc3)C(=O)C2)nnc1-c1cccs1	DRD3	enzyme activity, inhibitor		10 µM	-4.7%
Fc1ccc(C(c2ccc(F)cc2)c2nnnn2CCCCN2CCC(Cc3ccccc3)CC2)cc1	SLC6A3	transporter uptake, inhibitor	HEK293	1 µM	92.3%
O=C1C[C@@H](c2ccccc2)Oc2cc(O)cc(O)c21	USP51	enzyme activity, inhibitor		5 µM	2%
O=C(c1cccc(Cl)c1)N1CCN(CCNc2cc(=O)oc3ccccc23)CC1	DRD3	enzyme activity, inhibitor		10 µM	-11.3%
c1ccc(CCC2CCN(CCCn3nnnc3C(c3ccccc3)c3ccccc3)CC2)cc1	SLC6A3	transporter uptake, inhibitor	HEK293	1 µM	68.3%
COc1ccccc1N1CCN(CC(O)Cn2cnc3c2c(=O)n(C)c(=O)n3C)CC1 (stereo not drawn)	DRD3	enzyme activity, inhibitor		10 µM	-20.3%
O=C(/C=C/C=C/c1ccc2c(c1)OCO2)N1CCCCC1	USP51	enzyme activity, inhibitor		5 µM	31%
O=C(c1ccc(Cl)cc1)N(Cc1ccccc1)C1CCCCC1	Peroxisome proliferator-activated receptor gamma (PPARG, Homo sapiens, UniProt P37231)	cell-free assay		10 µM	14.6%
O=C(CN1CCN(c2ccc(F)cc2)CC1)Nc1cc(Cl)cc(Cl)c1	DRD3	enzyme activity, inhibitor		10 µM	-6.1%
Cc1ccc(Nc2nccc(N(C)c3ccc4c(C)n(C)nc4c3)n2)cc1S(N)(=O)=O	Tyrosine-protein kinase Lyn (Lyn, Mus musculus, UniProt P25911)	enzyme activity, inhibitor		10 µM	97%
CCOC(=O)C1CSc2[nH]c(=O)sc2C1c1cn(-c2ccccc2)nc1-c1ccc(Br)cc1 (stereo not drawn)	CA12	enzyme activity, inhibitor, absorbance		100 µM	92.1%
Nc1cc[nH]c(=O)n1	USP51	enzyme activity, inhibitor		5 µM	27%
Cc1ccc(-c2nn(-c3ccccc3)cc2C2c3sc(=O)[nH]c3SC3C(=O)N(c4ccccc4)C(=O)C32)cc1 (stereo not drawn)	CA12	enzyme activity, inhibitor, absorbance		0.1 µM	33.2%
Nc1ncnc2c1ncn2[C@@H]1O[C@H](CO)[C@@H](O)[C@H]1O	USP51	enzyme activity, inhibitor		5 µM	24%
N#CC1CSc2[nH]c(=O)sc2C1c1cn(-c2ccccc2)nc1-c1ccc(Br)cc1 (stereo not drawn)	CA12	enzyme activity, inhibitor, absorbance		1 µM	61.5%
COc1cc(C=O)ccc1O	USP51	enzyme activity, inhibitor		5 µM	50%
CCOC(=O)C1CSc2[nH]c(=O)sc2C1c1cn(-c2ccccc2)nc1-c1ccccc1 (stereo not drawn)	CA12	enzyme activity, inhibitor, absorbance		1 µM	46.7%
Fc1ccc(C(c2ccc(F)cc2)c2nnnn2CCCCN2CCC(Cc3ccc(Cl)c(Cl)c3)CC2)cc1	SLC6A3	transporter uptake, inhibitor	HEK293	1 µM	68.9%
